Experimental data taken from ChEMBL document CHEMBL1137366, “Novel Schiff base copper complexes of quinoline-2 carboxaldehyde as proteasome inhibitors in human prostate cancer cells” (J Med Chem, 2006).
Activity calls are given as the source filed them. The calls are words filed in the database; no cut-off is given here.

What was measured:
LNCaP [1] = test: Inhibition in LnCaP cell line growth by ELISA apoptosis assay upto 20 uM; format: functional, cell-based; conditions: Homo sapiens
In short: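 Apoptotic cell death in LNCaP cells measured by histone/DNA ELISA. Cells were treated for 72 h at 10 and 20 µM and compared with a control.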

LNCaP [2] = test: Induction of apoptosis in LnCaP cells assessed as PARP cleavage by Western blot analysis; format: functional, cell-based; conditions: Homo sapiens
LNCaP [3] = test: Cytotoxicity against human LnCaP cell line by MTT assay after 72 hrs; format: functional, cell-based
In short: (§1)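 MTT growth-inhibition assay in prostate cancer cells. Cells were exposed to compounds for 72 h. IC50 was taken from the dose–response data.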

[4] = target: T1, Proteasome Macropain subunit MB1 (Homo sapiens, UniProt P28074); test: Inhibition of chymotrypsin-like activity of proteasome in intact LnCaP cells; format: cell-based
T1 sequence (P28074 whole entry): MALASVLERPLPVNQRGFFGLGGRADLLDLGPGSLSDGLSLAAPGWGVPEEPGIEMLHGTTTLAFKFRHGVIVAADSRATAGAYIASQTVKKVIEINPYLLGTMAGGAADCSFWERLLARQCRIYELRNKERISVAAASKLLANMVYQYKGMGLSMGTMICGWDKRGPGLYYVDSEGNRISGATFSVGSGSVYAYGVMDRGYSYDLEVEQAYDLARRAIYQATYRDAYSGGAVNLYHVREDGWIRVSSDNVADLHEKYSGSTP
In short: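 Intact LNCaP cells were treated, then whole-cell extracts were assayed for proteasome chymotrypsin-like activity. CuCl2 alone served as control. IC50 values were derived.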

LNCaP [5] = test: Induction of apoptosis in LnCaP cells measured by hydrogen peroxide assay; format: functional, cell-based; conditions: Homo sapiens
In short: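 LNCaP cells were treated for 24 h at 4, 7 and 10 µM. H2O2 was then measured with the Amplex Red hydrogen peroxide kit at time points from 1 to 6 h. Absorbance was normalized to control.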

PC-3 = test: Cytotoxicity against human PC3 cell line by MTT assay after 72 hrs; format: functional, cell-based; conditions: PC-3, 72 h; in short: as §1

| Compound | Activity (LNCaP [1]) | Activity (LNCaP [2]) | IC50 (LNCaP [3]) | IC50 [4] | Activity (LNCaP [5]) | IC50 (PC-3) |
| --- | --- | --- | --- | --- | --- | --- |
| NC(=S)N/N=C/c1ccc2ccccc2n1 | Dose-dependent effect | Active | 16 µM | ≥ 10 µM | inactive | 21 µM |
| O=C(N/N=C/c1ccc2ccccc2n1)c1ccccc1 | – | – | 20 µM | – | – | 25 µM |
| O=C(N/N=C/c1ccc2ccccc2n1)c1ccccc1O | – | – | 20 µM | – | – | 31 µM |
